Values after ≈ are worked out from the molar mass of the structure shown.
Experiments:
CCRF-CEM = assay: Tested for in vitro cytostatic activity against CEM cells; assay type: functional, cell-based; settings: Homo sapiens
Method in brief: (§1)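 Cells seeded at 5 × 10^5/mL (murine L1210 leukemia, FM3A mammary carcinoma) or 7.5 × 10^5/mL (human Molt-4 clone 8, CEM) and exposed to varying compound concentrations. Incubation at 37 °C in humidified CO2 was 2 days for L1210/FM3A and 3 days for Molt-4/CEM. Viable cells were Coulter-counted; IC50 is the concentration reducing viable cell number by 50%. Means of at least two to three determinations.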

E6SM [1] = assay: Tested for the antiviral activity against HSV-1 (KOS) in human E6SM cells; assay type: functional
Method in brief: (§2)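 Confluent E6SM, HeLa or Vero cultures were inoculated with 100 CCID50 of virus and allowed 1 h adsorption. Residual virus was removed, then cells were incubated with compound at 400, 200, 100 … μg/mL. Virus-induced cytopathicity was scored once complete in untreated infected controls. MIC is the minimum inhibitory concentration.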

E6SM [2] = assay: Tested for the antiviral activity against HSV-2 in human E6SM cells; assay type: functional; method in brief: as §2
E6SM [3] = assay: Tested for the antiviral activity against Vaccinia virus in human E6SM cells; assay type: functional; method in brief: as §2
E6SM [4] = assay: Tested for the antiviral activity against Vesicular stomatitis virus in human E6SM cells; assay type: functional; method in brief: as §2
E6SM [5] = assay: Tested for the minimum cytotoxic concentration against E6SM cells; assay type: functional; settings: Homo sapiens
Method in brief: (§3)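 Uninfected E6SM, HeLa or Vero cultures were incubated with serial compound concentrations (400, 200, 100 … μg/mL). Cytotoxicity was judged as microscopically detectable alteration of normal cell morphology. The value is the minimum concentration causing this alteration.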

FM3A = assay: Tested for in vitro cytostatic activity against murine mammary carcinoma (FM3A); assay type: functional, cell-based; settings: Mus musculus; method in brief: as §1
HeLa [6] = assay: Tested for the antiviral activity against Coxsackie B4 virus in human HeLa cells; assay type: functional; method in brief: as §2
HeLa [7] = assay: Tested for the antiviral activity against Vesicular stomatitis virus in human HeLa cells; assay type: functional; method in brief: as §2
HeLa [8] = assay: Tested for the antiviral activity against polio-1 virus in human HeLa cells; assay type: functional; method in brief: as §2
HeLa [9] = assay: Tested for the minimum cytotoxic concentration against HeLa cells; assay type: functional; settings: Homo sapiens; method in brief: as §3
L1210 = assay: Tested for in vitro cytostatic activity against murine leukemia L1210; assay type: functional, cell-based; settings: Mus musculus; method in brief: as §1
MOLT-4 [10] = assay: Tested for in vitro cytostatic activity against human lymphoblast Molt-4 (Clone8); assay type: functional, cell-based; method in brief: as §1
Adenosylhomocysteinase [11] = molecular target: T1, Adenosylhomocysteinase (Homo sapiens, UniProt P23526); assay: Tested for kinetic constant for the inhibition of recombinant human placental S-Adenosyl-L-homocysteine Hydrolase
Target sequence in this assay (P23526 whole entry): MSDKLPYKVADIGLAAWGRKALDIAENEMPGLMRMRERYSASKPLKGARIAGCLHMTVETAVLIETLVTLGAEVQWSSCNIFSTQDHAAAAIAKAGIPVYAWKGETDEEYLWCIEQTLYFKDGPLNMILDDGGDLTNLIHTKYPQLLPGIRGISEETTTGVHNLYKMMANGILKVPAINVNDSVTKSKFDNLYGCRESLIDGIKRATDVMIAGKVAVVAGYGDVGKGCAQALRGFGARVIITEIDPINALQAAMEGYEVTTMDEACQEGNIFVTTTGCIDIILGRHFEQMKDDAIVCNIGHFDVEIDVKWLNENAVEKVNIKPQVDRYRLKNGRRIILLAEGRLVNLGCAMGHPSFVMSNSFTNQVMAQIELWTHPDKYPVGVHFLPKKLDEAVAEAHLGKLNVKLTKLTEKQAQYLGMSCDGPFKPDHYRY

Vero [12] = assay: Tested for the minimum cytotoxic concentration against Vero cells; assay type: functional; settings: Chlorocebus sabaeus; method in brief: as §3
Vero [13] = assay: Tested for the antiviral activity against Parainfluenza-3 virus in simian Vero cells; assay type: functional; settings: Chlorocebus sabaeus; method in brief: as §2
Vero [14] = assay: Tested for the antiviral activity against forest virus in simian Vero cells; assay type: functional; settings: Chlorocebus sabaeus; method in brief: as §2
Vero [15] = assay: Tested for the antiviral activity against Sindbis virus in simian Vero cells; assay type: functional; settings: Chlorocebus sabaeus; method in brief: as §2
Vero [16] = assay: Tested for the antiviral activity against reovirus-1 in simian Vero cells; assay type: functional; settings: Chlorocebus sabaeus; method in brief: as §2
[17] = Tested ratio of kinact to that of Ki
Method in brief: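 Purified recombinant human placental AdoHcy hydrolase (10 nM) preincubated with various inhibitor concentrations for various times at 37 °C, pH 7.2, in 50 mM potassium phosphate with 1 mM EDTA. Residual activity was measured in the synthetic direction by adding Ado and homocysteine for 5 min. The reaction was stopped with perchloric acid and AdoHcy quantified by C-18 HPLC at 258 nm. Ki and kinact were derived from 1/Kapp = 1/kinact + Ki/kinact[I].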

Adenosylhomocysteinase [18] = molecular target: T1, Adenosylhomocysteinase
Target sequence in this assay (P23526 2-432 limits assumed): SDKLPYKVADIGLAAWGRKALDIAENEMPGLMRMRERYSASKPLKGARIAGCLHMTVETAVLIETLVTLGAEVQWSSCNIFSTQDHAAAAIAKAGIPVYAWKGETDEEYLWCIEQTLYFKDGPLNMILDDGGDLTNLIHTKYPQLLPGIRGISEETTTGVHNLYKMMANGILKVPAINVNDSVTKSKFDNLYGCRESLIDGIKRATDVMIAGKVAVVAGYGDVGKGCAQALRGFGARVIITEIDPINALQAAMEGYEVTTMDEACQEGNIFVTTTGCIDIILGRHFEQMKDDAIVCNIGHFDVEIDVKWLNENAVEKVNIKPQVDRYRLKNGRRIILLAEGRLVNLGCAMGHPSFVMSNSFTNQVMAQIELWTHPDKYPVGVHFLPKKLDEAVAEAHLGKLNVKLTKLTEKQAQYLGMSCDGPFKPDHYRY

E6SM [19] = assay: Tested for the antiviral activity against HSV-2 in Human E6SM cells; assay type: functional; method in brief: as §2
MOLT-4 [20] = assay: Tested for in vitro cytostatic activity against Human lymphoblast Molt-4 (Clone8); assay type: functional, cell-based; method in brief: as §1
HeLa [21] = assay: Tested for the antiviral activity against Coxsackie B4 virus in Human HeLa cells; assay type: functional; method in brief: as §2
E6SM [22] = assay: Tested for the minimum cytotoxic concentration on E6SM cells; assay type: functional; settings: Homo sapiens; method in brief: as §3
HeLa [23] = assay: Tested for the minimum cytotoxic concentration on HeLa cells; assay type: functional; settings: Homo sapiens; method in brief: as §3
Vero [24] = assay: Tested for the minimum cytotoxic concentration on Vero cells; assay type: functional; settings: Chlorocebus sabaeus; method in brief: as §3
Vero [25] = assay: Tested for the antiviral activity against Parainfluenza-3 virus in Simian Vero cells; assay type: functional; settings: Chlorocebus sabaeus; method in brief: as §2

Compound	IC50 (CCRF-CEM) [µM]	MIC (E6SM [1]) [µg/mL]	MIC (E6SM [2]) [µg/mL]	MIC (E6SM [3]) [µg/mL]	MIC (E6SM [4]) [µg/mL]	MCC (E6SM [5]) [µg/mL]	IC50 (FM3A) [µM]	MIC (HeLa [6]) [µg/mL]	MIC (HeLa [7]) [µg/mL]	MIC (HeLa [8]) [µg/mL]	MCC (HeLa [9]) [µg/mL]	IC50 (L1210) [µM]	IC50 (MOLT-4 [10]) [µM]	Ki (Adenosylhomocysteinase [11]) [µM]	MCC (Vero [12]) [µg/mL]	MIC (Vero [13]) [µg/mL]	MIC (Vero [14]) [µg/mL]	MIC (Vero [15]) [µg/mL]	MIC (Vero [16]) [µg/mL]	Ratio [17]	also measured
Nc1ncnc2c1ncn2[C@@H]1O[C@H](/C=C/Cl)[C@@H](O)[C@H]1O	99	> 200	> 200	70 (≈ 235 µM)	70 (≈ 235 µM)	400	160	> 200	> 200	> 200	≥ 200	139	80	0.11	≥ 200	> 200	> 100	> 100	> 100	0.13	K inact (Adenosylhomocysteinase [18]): 0.014 min⁻¹
Nc1ncnc2c1ncn2[C@@H]1O[C@H](/C=C\Cl)[C@@H](O)[C@H]1O	86	70 (≈ 235 µM)	> 100	20 (≈ 67.2 µM)	20 (≈ 67.2 µM)	≥ 200	164	> 100	70 (≈ 235 µM)		≥ 200	143	117		≥ 100	> 100	70 (≈ 235 µM)	20 (≈ 67.2 µM)	70 (≈ 235 µM)		
Nc1ncnc2c1ncn2C1O[C@H](/C=C/I)[C@@H](O)[C@H]1O (some centres undefined)	26	> 100	> 100	7 (≈ 18 µM)	2 (≈ 5.14 µM)	≥ 200	15	> 100	7 (≈ 18 µM)		200	15	18	0.096	≥ 200	> 200	> 200	> 200	> 200	0.6	K inact (Adenosylhomocysteinase [18]): 0.058 min⁻¹
Nc1ncnc2c1ncn2[C@@H]1O[C@H](/C=C\I)[C@@H](O)[C@H]1O	32	> 200	> 200	20 (≈ 51.4 µM)	7 (≈ 18 µM)	> 200	43	> 200	7 (≈ 18 µM)		> 200	43	21		> 200	> 200	> 200	> 200	100 (≈ 257 µM)		
Nc1ncnc2c1ncn2[C@@H]1O[C@H](/C=C/Br)[C@@H](O)[C@H]1O	56	150 (≈ 438 µM)		20 (≈ 58.5 µM)	7 (≈ 20.5 µM)	≥ 200	60	> 100	7 (≈ 20.5 µM)		≥ 200	42		0.134	≥ 200	> 200	> 100	> 100	> 100	0.21	MIC (E6SM [19]): > 100 µg/mL; IC50 (MOLT-4 [20]): 56 µM; K inact (Adenosylhomocysteinase [18]): 0.028 min⁻¹
Nc1ncnc2c1ncn2C1O[C@H](/C=C/F)[C@@H](O)[C@H]1O (some centres undefined)	147	> 200	150 (≈ 533 µM)	70 (≈ 249 µM)	100 (≈ 356 µM)	> 200	287		> 100	150 (≈ 533 µM)	> 200	301	266	1.3	> 200	150 (≈ 533 µM)		200 (≈ 711 µM)	70 (≈ 249 µM)	0.008	MIC (HeLa [21]): > 100 µg/mL; K inact (Adenosylhomocysteinase [18]): 0.01 min⁻¹
C=C(Br)[C@H]1OC(n2cnc3c(N)ncnc32)[C@H](O)[C@@H]1O (some centres undefined)	13						47					25									
Cc1ccc(S(=O)(=O)/C=C/[C@H]2OC(n3cnc4c(N)ncnc43)[C@H](O)[C@@H]2O)cc1 (some centres undefined)	20	20 (≈ 47.9 µM)		20 (≈ 47.9 µM)	> 100		208	> 400	> 400	> 400		54	32				> 400	> 400	> 400		MIC (E6SM [19]): 20 µg/mL (≈ 47.9 µM); MCC (E6SM [22]): 200 µg/mL; MCC (HeLa [23]): > 400 µg/mL; MCC (Vero [24]): > 400 µg/mL; MIC (Vero [25]): > 400 µg/mL
Nc1ncnc2c1ncn2[C@@H]1O[C@H](/C=C\Br)[C@@H](O)[C@H]1O	65	70 (≈ 205 µM)	> 200	150 (≈ 438 µM)	150 (≈ 438 µM)	> 200	134	> 200	150 (≈ 438 µM)	> 200	> 200	104	93		≥ 200	150 (≈ 438 µM)	150 (≈ 438 µM)	20 (≈ 58.5 µM)	> 100		

From ChEMBL document CHEMBL1127375, “Nucleic acid related compounds. 84. Synthesis of 6'-(E and Z)-halohomovinyl derivatives of adenosine, inactivation of S-adenosyl-L-homocysteine hydrolase, and correlation of anticancer and antiviral potencies with enzyme inhibition” (J Med Chem, 1994)
